For data set [1], the system named is THP-1. The data set can be described thus: Suppression of caspase-1 expression in LPS-treated human THP-1 cells at 1 to 1000 nM incubated for 30 mins followed by ATP stimulation for 1 hr by […]. The class given is functional, cell-based. The note with it: dose 1-1000 nM, time 90.0 min. The method in brief: (§1)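 PMA-differentiated THP-1 cells (1 × 10^6/well) primed with LPS 1 µg/mL for 3 h, then DMSO or compound in serum-free medium for 30 min, then 5 mM ATP for 1 h. RIPA lysates (20 µg) and concentrated supernatants run on SDS-PAGE and western blotted for NLRP3, ASC, caspase-1 and IL-1β, normalized to GAPDH; three independent experiments.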

Data set [2] can be described thus: Half life in C57BL/6 mouse at 25 mg/kg, ip measured for 0.083 to 24 hrs by LC-MS/MS analysis. The conditions noted are these: in vivo, time 0.083-24 hrs. The class given is ADME, organism-based. The method in brief:
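Female C57BL/6 mice, 8 weeks old, 25–30 g, given a single IP dose of 25 mg/kg. Sampling at 5 and 20 min and 1, 2, 3, 6, 8 and 24 h, 3 mice per timepoint; Li-heparin plasma from the cava vein. ACN/MeOH precipitation with diclofenac internal standard, then LC-MS/MS in ESI(−) MRM mode, range 1–2000 ng/mL. Noncompartmental analysis, linear trapezoidal AUC.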

Data set [3] concerns B16-F10. Nature of the data set: Effect on ASC expression in cytosolic luciferase-transfected mouse B16-F10 cells xenografted in C57BL/6 mouse at 25 mg/kg, ip administered thrice weekly measured after 14 days by Western blot analysis. The class given is functional, organism-based. The note with it: time 14.0 day. The method in brief:
(§2)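 Tumors from luciferase-expressing B16-F10 grafts in C57BL/6 mice, dosed IP at 25 mg/kg thrice weekly (DMSO controls), were excised at endpoint and homogenized in sucrose/HEPES/IGEPAL lysis buffer. Lysates were western blotted and bands expressed as fold ratio over β-actin (n = 5).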
In general terms: A western blot detects proteins with antibodies after separation by electrophoresis.

Data set [4] deals with THP-1. The data set can be described thus: Suppression of ASC expression in LPS-treated human THP-1 cells at 1 to 1000 nM incubated for 30 mins followed by ATP stimulation for 1 hr […]. The conditions noted are these: dose 1-1000 nM, time 90.0 min. Format: functional, cell-based. The gist of the method: as §1
Data set [5] deals with B16-F10. The data set can be described thus: Effect on pro-IL-1beta expression in cytosolic luciferase-transfected mouse B16-F10 cells xenografted in C57BL/6 mouse at 25 mg/kg, ip administered thrice weekly measured after 14 days by Western blot analysis. Format: functional, organism-based. The conditions noted are these: time 14.0 day. The method in brief: as §2
Data set [6] deals with THP-1. Nature of the data set: Suppression of IL-1beta processing in LPS-treated human THP-1 cells at 1 to 1000 nM incubated for 30 mins followed by ATP stimulation for 1 hr by ELISA method. Format: functional, cell-based. The conditions noted are these: dose 1-1000 nM, time 90.0 min. A general note: In an ELISA, binding on a coated surface is turned into a signal by an enzyme label.

For data set [7], the system named is THP-1. Nature of the data set: Cytotoxicity against human THP-1 cells assessed as reduction in cell viability at 1 uM measured after 48 hrs by RealTime-Glo MT assay. Format: toxicity, cell-based. The note with it: thp-1, 48 h. The gist of the method: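 THP-1 cells (10 × 10^4/well) treated with inhibitors at 1 µM and kept 48 h; RealTime-Glo reagent added, luminescence read every 12 h as a proxy for metabolically active cells; means of RLU ± SEM.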

The test system of data set [8] is B16-F10. The data set can be described thus: Effect on total caspase-1 expression in cytosolic luciferase-transfected mouse B16-F10 cells xenografted in C57BL/6 mouse at 25 mg/kg, ip administered thrice weekly measured after 14 days by Western blot analysis. Format: functional, organism-based. The note with it: time 14.0 day. The gist of the method: as §2
The subject of the next data set is BMDM. Nature of the data set: Effect on AIM2 inflammasome activation in LPS-treated mouse BMDM cells assessed as IL-1beta release at 1 uM incubated for 30 mins followed by Poly (dA:dT) stimulation for 4 hrs by ELISA method. The class given is functional, cell-based. The note with it: time 270.0 min. The gist of the method: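 BMDMs primed with LPS 100 ng/mL for 3 h, then compound 1 µM in serum-free medium for 30 min, then poly(dA:dT) 1 µg/mL transfected with lipofectamine 2000 for 4 h; supernatant mouse IL-1β by ELISA.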

Data set [9] relates to THP-1. The data set can be described thus: Suppression of NLRP3 expression in LPS-treated human THP-1 cells at 1 to 1000 nM incubated for 30 mins followed by ATP stimulation for 1 hr […]. Format: functional, cell-based. The note with it: dose 1-1000 nM, time 90.0 min.

Activity calls are given as the source filed them. The rule behind the calls is not given here.

As a reminder, the half-life is the time in which the quantity being followed falls by half. The low end stands for fast loss, the high end for slow loss.

`CC(C)[C@H](NS(=O)(=O)c1ccc([N+](=O)[O-])cc1)C(=O)Nc1c2c(cc3c1CCC3)CCC2`: the outcome in the data set on THP-1 [1], in the data set with B16-F10 [3], in the data set with THP-1 [4], in the data set with B16-F10 [5], with B16-F10 [8] and with BMDM was inactive. The result with THP-1 [9] was inactive. In [2], this compound gave a half-life of 9.5 h. Besides, in the data set with THP-1 [6], the outcome was Active. Further, in the data set on THP-1 [7], the Activity result is “Non-Toxic”.
